Screening results (PubChem BioAssay)
An excerpt weighted towards active compounds, which were near 3.7% of everything screened.
hERG rescue – compounds protecting human hERG from proarrhythmic drug block | 310,000 compounds, 0.51% hits | Q12809 | activation (rescue from dofetilide block), less the hit threshold, % at 10 µM | CHO-hERG, FluxOR thallium flux, dofetilide IC70 present;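 active = activation above the mean of controls blocked by dofetilide plus 5 SD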;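 note: thallium influx through hERG after potassium depolarization seen as dye fluorescence rise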
KCNK9 block – inhibitors of human KCNK9 two-pore domain potassium channel; HEK293 KCNK9, FluxOR thallium flux fluorescence; active compounds read low; 310,000 compounds, 1.2% hits; Q9NPC2; AID 488922; B-score at 10 µM;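 active = ratio B-score over 3 SD below the library mean, with starting fluorescence within 5 SD of its mean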;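 note: negative B-score means less thallium flux so channel inhibition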
KCNK3 inh – human KCNK3 channel inhibition, primary screen; O14649; AID 602410; 340,000 compounds, 0.84% hits; B-score at 10 µM; CHO-KCNK3 thallium flux, FluxOR fluorescence; active compounds read low;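 active = B-score under library mean minus 4 SD, starting fluorescence ratio at most library mean plus 5 SD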;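 note: more negative B-score means stronger inhibition of thallium flux through KCNK3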
KCNQ1 inh – human KCNQ1 channel inhibition; CHO-K1 KCNQ1, FluxOR thallium flux fluorescence; active compounds read high; B-score at 10 µM; 310,000 compounds, 1.3% hits; AID 2642;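 active = compounds whose thallium flux B-score, printed positive for inhibition, exceeds three library SD while starting fluorescence stays within three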;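 note: channel opened by potassium depolarization with thallium stimulus after 20 min compound exposure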
Kir21 block – blocks the mouse Kir2.1 inward-rectifier potassium channel | P35561 | HEK293-Kir2.1, FluxOR thallium flux fluorescence; active compounds read low | B-score at 10 µM | 310,000 compounds, 0.85% hits | AID 1672;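 active = fluorescence ratio B-score at or below minus 3 SD of library scores, with starting-brightness B-score within 2 SD, cut at about -4.2 in these data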;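 note: channel flux triggered by added potassium and thallium sulfate stimulus; B-score of peak minus minimum fluorescence over baseline after thallium stimulus; more negative B-score means stronger Kir2.1 block with less thallium influx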
Target sequence (P35561 whole entry, looked up): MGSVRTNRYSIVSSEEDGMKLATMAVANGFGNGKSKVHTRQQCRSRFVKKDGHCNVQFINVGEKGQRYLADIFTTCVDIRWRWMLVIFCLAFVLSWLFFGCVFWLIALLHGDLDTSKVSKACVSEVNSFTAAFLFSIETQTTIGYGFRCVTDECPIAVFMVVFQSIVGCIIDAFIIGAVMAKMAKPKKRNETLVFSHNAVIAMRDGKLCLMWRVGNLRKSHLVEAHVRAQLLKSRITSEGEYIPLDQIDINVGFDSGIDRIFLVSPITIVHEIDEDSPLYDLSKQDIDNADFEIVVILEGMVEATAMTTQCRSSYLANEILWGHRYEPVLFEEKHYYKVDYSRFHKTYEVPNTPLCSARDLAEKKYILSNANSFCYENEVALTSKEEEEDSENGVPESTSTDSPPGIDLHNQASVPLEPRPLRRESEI
KCNQ1 act – human KCNQ1 channel potentiation or activation; P51787; CHO-K1 KCNQ1, thallium flux FluxOR fluorescence; active compounds read high; B-score at 10 µM; 310,000 compounds, 0.35% hits; AID 2648;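 active = fluorescence ratio B-score, a plate-corrected score, at least three library SD, with initial intensity B-score within 5 SD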
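System: Stable KCNQ1 CHO-K1 line | Incubation: 90 min dye loading and 20 min compound exposure, both at room temperature | Measure: Ratio B score | Medium: Assay buffer for compound exposure, DMSO matched across wells | Compound dosing: Single-concentration screen | Probe or stimulus: K+/Tl+ depolarizing stimulus | Measured by: Kinetic FluxOR fluorescence, 10 s baseline plus 110 s post-stimulus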
An asterisk follows results filed as active; i = inactive; · = not tested or not shown.

SMILES | hERG rescue | KCNK9 block | KCNK3 inh | KCNQ1 inh | Kir21 block | KCNQ1 act
CCCCCCCCN1[C@@H](CC(C)=O)c2cc(C(F)(F)F)ccc2S1(=O)=O | -14 | i | i | i | 1.9 | 56*
N#Cc1cc([N+](=O)[O-])c(-n2nnc3ccccc32)c([N+](=O)[O-])c1 | -24 | i | i | 8* | -0.09 | i
Cc1ccc(/C=C2\SC(=S)N(CCCC(=O)Nc3cccc(C(=O)O)c3)C2=O)cc1 | -8 | i | i | i | 0.78 | i
Cc1ccc(C(=O)C(C)OC(=O)CCS(=O)(=O)c2ccc(C)cc2)cc1 (centres undefined) | · | · | i | · | · | ·
CN(c1ccccc1)S(=O)(=O)c1cccc(NC(=O)CSc2nncn2C)c1 | -4 | i | i | i | -0.08 | i
COc1cccc(CC(=O)Nc2ccccc2N2CCCC2)c1 | -6 | i | i | i | -6.7* | i
O=C1/C(=C/c2cccs2)CCC/C1=C\c1cccs1 | -12 | i | i | i | 0.02 | i
Cc1ccc(Cl)cc1NC(=O)C1CCCN1S(=O)(=O)c1ccc(-c2ccc(=O)[nH]n2)s1 (centres undefined) | -10 | i | i | i | -1.9 | i
CC(C)(C)C(=O)/C(=C\c1ccc([N+](=O)[O-])cc1)n1cncn1 | -6 | i | · | i | -7.3* | i
CCCCCC/C(C)=C1/SC(=S)NC1=O | 59* | i | i | i | 0.41 | 126*
CCOC(=O)C1CCN(c2cc3c(cc2NC(=O)c2ccc(OC)c(OC)c2)n(C)c(=O)n3C)CC1 | -7 | -6.8* | i | i | 2.3 | i
CC(C)Oc1cccc(C(=O)C2CCCN(C(=O)CCn3cnnn3)C2)c1 (centres undefined) | -13 | i | i | i | -0.54 | i
Cc1c(C)n(Cc2ccc(F)cc2)c2ccc(C(=O)NCCCN3CCOCC3)cc12 | -12 | i | i | i | -4.8* | i
CCOC(=O)C1=C(C)N=c2s/c(=C/c3ccc(OCC(=O)O)cc3)c(=O)n2C1c1ccc(OC)cc1OC (centres undefined) | -7 | i | i | 6* | 0.38 | i
O=C(O)c1ccc(N2N=C(c3ccccc3)CC2c2ccccc2)cc1 (centres undefined) | -12 | i | i | i | 0.23 | i
COc1ccc(CN2CCCC(N3CCN(c4cccc(Cl)c4)CC3)C2)cc1OC (centres undefined) | -5 | i | i | i | -0.85 | i
COc1cc(C(C)=O)ccc1OCC(=O)Nc1cc(C)on1 | · | · | i | · | · | ·
O=C(COc1ccc(C(=O)c2ccccc2)cc1)NCC1CCCCC1 | -12 | i | i | i | 0.91 | i
Cc1cc(C)cc(N(CCC#N)C(=O)COC(=O)C2CCN(c3ccc(C(F)(F)F)cn3)CC2)c1 | -4 | i | i | i | -1.7 | i
CCCCCCCN1CCC(=O)N([C@H](CO)CC(C)C)CC1 | -8 | i | i | i | -1.5 | i
CCOC(=O)CSc1nnc(CNc2ccc(Cl)cc2)n1Cc1ccccc1 | -15 | i | i | 8* | -2.5 | i
Cc1occc1C(=O)Nc1cccc([N+](=O)[O-])c1 | 8.6* | i | i | i | -0.55 | i
CCN(CC)CCN(C(=O)c1ccc2c(c1)CCCC2)c1nc2ccc(OC)cc2s1 | -29 | i | i | 12* | -0.66 | i
Cc1noc(C)c1COC(=O)c1ccccc1Oc1ccccc1 | -11 | i | i | i | -5.1* | i
COC(=O)c1sc(NC(=S)NC(=O)c2ccc(F)cc2)nc1C | -4 | i | · | i | -1.3 | i
SMILES | hERG rescue | KCNK9 block | KCNK3 inh | KCNQ1 inh | Kir21 block | KCNQ1 act
Cc1ccc(C2=NN(C(=O)c3ccco3)C(O)(C(F)(F)F)C2)cc1 (centres undefined) | -5 | i | i | i | -4.6* | i
CCCc1nc2c(sc3nc4c(cc32)COC(C)(C)C4)c(=O)o1 | -18 | i | i | i | 2.3 | i
COc1cccc(-c2nn(-c3ccccc3)cc2C(=O)O)c1 | -6 | i | i | i | -0.28 | i
CC1CCN(CCCn2c(=S)[nH]c3ccccc3c2=O)CC1 | -6 | i | i | i | 1.9 | i
O=C(Nc1cccc([N+](=O)[O-])c1)c1ccc2ccccc2c1O | -18 | i | i | 6* | 0.18 | i
N=c1n(CC(=O)c2cccc([N+](=O)[O-])c2)c2ccccc2n1Cc1ccccc1 | -18 | i | i | i | 0.33 | i
O=C(NCCc1ccccn1)c1n[nH]c(=O)c2ccccc12 | -5 | i | i | i | -0.38 | i
CCOc1ccccc1NC(=O)NC1CC2CCCC(C1)N2Cc1nnnn1CCc1ccccc1 (centres undefined) | -7 | i | -9.1* | i | 0.37 | i
Oc1c(Br)cc(Br)cc1C=Nc1ccc2c(c1)OCCO2 | -8 | i | i | i | -0.58 | 14*
COc1ccccc1CNCC(O)(c1ccc(F)cc1)c1ccc(F)cc1 | -16 | i | i | i | -5.9* | i
O=[N+]([O-])c1ccc2nc(-c3ccc(Cl)cc3)[nH]c2c1 | -8 | i | i | 6* | -1.4 | i
Cc1ccccc1OCc1nc2ccccc2c(=O)n1/N=C/c1cn[nH]c1-c1ccccc1 | -13 | i | i | i | 0.03 | i
Cc1ccc(-n2nnnc2CCl)cc1 | -20 | i | i | i | 0.86 | i
O=C(OCCCOC(=O)c1ccc(O)cc1)c1ccc(O)cc1 | -23 | i | i | i | -4.9* | i
O=C1ON=C(c2cccc([N+](=O)[O-])c2)/C1=C/c1ccc(O)cc1 | -25 | i | i | 7* | -6.8* | i
O=C(N/N=C/c1cn(-c2ccccc2)nc1-c1cccnc1)c1ccc(F)cc1 | -10 | i | i | i | -1.8 | i
CC1Oc2ccccc2N(CC(=O)N2CCCCCC2)C1=O (centres undefined) | 2 | i | i | i | 0.06 | 22*
C#CCNC(=O)C1=C[C@@H](C2CC2)C[C@@H](OCc2ccc(CO)cc2)O1 | -7 | i | i | i | -6.5* | i
O=C(CN(Cc1ccccc1Cl)C(=O)CNS(=O)(=O)c1ccccc1)NCC1CCCO1 (centres undefined) | -4 | i | i | i | 0.63 | i
Cc1ccc(S(=O)(=O)N2CCCC(CCC(=O)NCc3ccccc3F)C2)s1 (centres undefined) | -3 | -8* | i | i | -1.4 | i
